Source: ChEMBL document CHEMBL1126849, “Synthesis of A-ring fluorinated derivatives of (17 alpha,20E/Z)-[125I]iodovinylestradiols: effect on receptor binding and receptor-mediated target tissue uptake” (J Med Chem, 1993)

Columns and labels:
Rattus norvegicus [1] = assay: Biodistribution in spleen of immature female rat after 3 hour administration of 3 micro Ci (111 kBq) in the absence of 60 microg estradiol; type: ADME, organism-based; conditions: in vivo
Method in brief: (§1)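 Immature female Long Evans rats (21–24 days, 45–70 g), three to five per group, given 125I-labeled steroid (3 μCi, 111 kBq) by lateral tail vein without anesthesia. Vehicle: ethanol diluted in saline with 1% Tween-80, final ethanol 9%, 0.22 μm filtered. +E2 groups received 60 μg unlabeled estradiol co-injected. Killed under ether at set times; tissues KCl-washed, blotted, weighed, gamma counted; %ID/g, mean with SE.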

Rattus norvegicus [2] = assay: Biodistribution in fat of immature female rat after 1 hr administration of 3 micro Ci (111 kBq) in the presence of (+E2); type: ADME, organism-based, Adipose tissue; conditions: in vivo
Method in brief: (§2)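 Immature female Long Evans rats (21–24 days, 45–70 g), unanesthetized in retention cages, given 3 µCi (111 kBq) 125I-labeled steroid i.v. via lateral tail vein. Vehicle was ethanol diluted in saline containing 1% Tween-80, giving 9% ethanol final. The blocking group received 60 µg unlabeled estradiol co-injected. Rats were killed under ether by axillary bleeding, and tissues were KCl-washed and gamma-counted. Data are %ID/g, mean ± SE, n=3–5.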

Rattus norvegicus [3] = assay: Biodistribution in blood of immature female rat after 5 hour administration of 3 micro Ci (111 kBq) in the absence of 60 microg estradiol; type: ADME, organism-based; conditions: in vivo; method in brief: as §2
Rattus norvegicus [4] = assay: Biodistribution in thyroid of immature female rat after 5 hour administration of 3 micro Ci (111 kBq) in the absence of 60 microg estradiol; type: ADME, organism-based, Thyroid gland; conditions: in vivo; method in brief: as §1
Rattus norvegicus [5] = assay: Biodistribution in thyroid of immature female rat after 12 hour administration of 3 micro Ci (111 kBq) in the absence of 60 microg estradiol; type: ADME, organism-based, Thyroid gland; conditions: in vivo; method in brief: as §1
Rattus norvegicus [6] = assay: Biodistribution in muscle of immature female rat after 1 hr administration of 3 micro Ci (111 kBq) in the presence of (+E2); type: ADME, organism-based, Muscle tissue; conditions: in vivo; method in brief: as §1
Rattus norvegicus [7] = assay: Biodistribution in uterus / blood of immature female rat after 12 hour administration of 3 micro Ci (111 kBq) in the absence of 60 microg estradiol; type: ADME, organism-based; conditions: in vivo
Method in brief: (§3)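 Same in vivo procedure: immature female Long Evans rats (21–24 days), three to five per group, 3 μCi (111 kBq) tracer i.v. via tail vein in 9% ethanol/saline/1% Tween-80, ± 60 μg estradiol co-injected at 1 h. Uterus %ID/g (gamma counting) divided by blood, or by nontarget organ (muscle, spleen, lungs), %ID/g to give ratios.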

Rattus norvegicus [8] = assay: Biodistribution in fat of immature female rat after 12 hour administration of 3 micro Ci (111 kBq) in the absence of 60 microg estradiol; type: ADME, organism-based, Adipose tissue; conditions: in vivo; method in brief: as §2
[9] = molecular target: T1, Estrogen receptor (Mus musculus) (UniProt O08537+P19785); assay: Relative binding affinity (RBA) for murine cytoplasmic estrogen receptor at 4C for 2 hr; type: protein assay
Method in brief: (§4)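 Murine uterine cytoplasmic extract incubated 2 h at 4 °C or at 25 °C with 20 nM [3H]estradiol and competitors at 2 nM–20 μM. RBA is taken as 100 × the ratio of competitor to unlabeled estradiol concentration needed for 50% competition of specific [3H]estradiol binding.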

Rattus norvegicus [10] = assay: Biodistribution in uterus / spleen, muscle, lungs of immature female rat after 3 hour administration of 3 micro Ci (111 kBq) in the absence of 60 microg estradiol; type: ADME, organism-based; conditions: in vivo
Method in brief: (§5)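 Immature female Long Evans rats (21–24 days, 45–70 g), 3–5 per group, unanesthetized in retention cages, given 3 μCi (111 kBq) 125I-labeled steroid by lateral tail vein. Vehicle: ethanol diluted with saline containing 1% Tween-80, final ethanol 9%. +E2 group co-injected 60 μg unlabeled estradiol (1 h only). Killed under ether; tissues KCl-washed, weighed, gamma-counted. Output: %ID/g (mean, SE) and uterus to blood or nontarget (muscle, spleen, lungs) ratios.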

[11] = molecular target: T1, Estrogen receptor (Mus musculus); assay: Relative binding affinity (RBA) for murine cytoplasmic estrogen receptor at 4C for 18 hr; type: protein assay
Method in brief: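 Competitive binding on murine uterine cytoplasmic extract with 20 nM [3H]estradiol and competitor steroids at 2 nM–20 μM, incubated 18 h at 0–4 °C. RBA = 100 × ratio of […] concentration giving 50% competition for specific binding. Mean of three experiments with SD.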

Rattus norvegicus [12] = assay: Biodistribution in liver of immature female rat after 5 hour administration of 3 micro Ci (111 kBq) in the absence of 60 microg estradiol; type: ADME, organism-based; conditions: in vivo; method in brief: as §2
Rattus norvegicus [13] = assay: Biodistribution in uterus / blood of immature female rat after 5 hour administration of 3 micro Ci (111 kBq) in the absence of 60 microg estradiol; type: ADME, organism-based; conditions: in vivo; method in brief: as §3
Rattus norvegicus [14] = assay: Biodistribution in lungs of immature female rat after 1 hr administration of 3 micro Ci (111 kBq) in the absence of 60 microg estradiol; type: ADME, organism-based, Lung; conditions: in vivo; method in brief: as §2
Rattus norvegicus [15] = assay: Biodistribution in liver of immature female rat after 12 hour administration of 3 micro Ci (111 kBq) in the absence of 60 microg estradiol; type: ADME, organism-based; conditions: in vivo; method in brief: as §2
Rattus norvegicus [16] = assay: Biodistribution in kidney of immature female rat after 1 hr administration of 3 micro Ci (111 kBq) in the absence of 60 microg estradiol; type: ADME, organism-based; conditions: in vivo; method in brief: as §2
Rattus norvegicus [17] = assay: Biodistribution in kidney of immature female rat after 1 hr administration of 3 micro Ci (111 kBq) in the presence of (+E2); type: ADME, organism-based; conditions: in vivo; method in brief: as §2
Rattus norvegicus [18] = assay: Biodistribution in spleen of immature female rat after 1 hr administration of 3 micro Ci (111 kBq) in the absence of 60 microg estradiol; type: ADME, organism-based; conditions: in vivo; method in brief: as §1
Rattus norvegicus [19] = assay: Biodistribution in uterus / spleen, muscle, lungs of immature female rat after 12 hour administration of 3 micro Ci (111 kBq) in the absence of 60 microg estradiol; type: ADME, organism-based; conditions: in vivo; method in brief: as §5
Rattus norvegicus [20] = assay: Biodistribution in liver of immature female rat after 1 hr administration of 3 micro Ci (111 kBq) in the absence of 60 microg estradiol; type: ADME, organism-based; conditions: in vivo; method in brief: as §2
[21] = molecular target: T1, Estrogen receptor (Mus musculus); assay: Relative binding affinity (RBA) for murine cytoplasmic estrogen receptor at 25 degree C for 2 hr; type: protein assay; method in brief: as §4
Rattus norvegicus [22] = assay: Biodistribution in thyroid of immature female rat after 1 hr administration of 3 micro Ci (111 kBq) in the presence of (+E2); type: ADME, organism-based, Thyroid gland; conditions: in vivo; method in brief: as §1
Rattus norvegicus [23] = assay: Biodistribution in spleen of immature female rat after 12 hour administration of 3 micro Ci (111 kBq) in the absence of 60 microg estradiol; type: ADME, organism-based; conditions: in vivo; method in brief: as §1
Rattus norvegicus [24] = assay: Biodistribution in kidney of immature female rat after 12 hour administration of 3 micro Ci (111 kBq) in the absence of 60 microg estradiol; type: ADME, organism-based; conditions: in vivo; method in brief: as §2
Rattus norvegicus [25] = assay: Biodistribution in uterus / blood of immature female rat after 3 hour administration of 3 micro Ci (111 kBq) in the absence of 60 microg estradiol; type: ADME, organism-based; conditions: in vivo; method in brief: as §3
Rattus norvegicus [26] = assay: Biodistribution in liver of immature female rat after 3 hour administration of 3 micro Ci (111 kBq) in the absence of 60 microg estradiol; type: ADME, organism-based; conditions: in vivo; method in brief: as §2
Rattus norvegicus [27] = assay: Biodistribution in blood of immature female rat after 1 hr administration of 3 micro Ci (111 kBq) in the presence of (+E2); type: ADME, organism-based; conditions: in vivo; method in brief: as §2
Rattus norvegicus [28] = assay: Biodistribution in fat of immature female rat after 5 hour administration of 3 micro Ci (111 kBq) in the absence of 60 microg estradiol; type: ADME, organism-based, Adipose tissue; conditions: in vivo; method in brief: as §2
Rattus norvegicus [29] = assay: Biodistribution in fat of immature female rat after 3 hour administration of 3 micro Ci (111 kBq) in the absence of 60 microg estradiol; type: ADME, organism-based, Adipose tissue; conditions: in vivo; method in brief: as §2

T1 sequence (O08537 whole entry, looked up): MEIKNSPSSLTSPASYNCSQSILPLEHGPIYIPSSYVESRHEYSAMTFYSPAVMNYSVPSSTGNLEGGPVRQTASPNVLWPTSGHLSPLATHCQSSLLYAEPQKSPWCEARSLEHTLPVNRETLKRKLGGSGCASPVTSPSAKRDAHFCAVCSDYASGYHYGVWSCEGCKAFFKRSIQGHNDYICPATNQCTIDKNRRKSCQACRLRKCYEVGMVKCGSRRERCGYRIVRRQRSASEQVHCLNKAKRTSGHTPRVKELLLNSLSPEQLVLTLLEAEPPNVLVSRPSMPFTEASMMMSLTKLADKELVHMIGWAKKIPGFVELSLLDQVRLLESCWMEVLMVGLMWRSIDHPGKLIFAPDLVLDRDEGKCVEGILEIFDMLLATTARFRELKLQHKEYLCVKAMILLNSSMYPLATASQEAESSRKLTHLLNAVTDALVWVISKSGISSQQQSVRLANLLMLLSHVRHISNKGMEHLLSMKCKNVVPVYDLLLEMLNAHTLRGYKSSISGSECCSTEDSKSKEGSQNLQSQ
T1 sequence (P19785 whole entry, looked up): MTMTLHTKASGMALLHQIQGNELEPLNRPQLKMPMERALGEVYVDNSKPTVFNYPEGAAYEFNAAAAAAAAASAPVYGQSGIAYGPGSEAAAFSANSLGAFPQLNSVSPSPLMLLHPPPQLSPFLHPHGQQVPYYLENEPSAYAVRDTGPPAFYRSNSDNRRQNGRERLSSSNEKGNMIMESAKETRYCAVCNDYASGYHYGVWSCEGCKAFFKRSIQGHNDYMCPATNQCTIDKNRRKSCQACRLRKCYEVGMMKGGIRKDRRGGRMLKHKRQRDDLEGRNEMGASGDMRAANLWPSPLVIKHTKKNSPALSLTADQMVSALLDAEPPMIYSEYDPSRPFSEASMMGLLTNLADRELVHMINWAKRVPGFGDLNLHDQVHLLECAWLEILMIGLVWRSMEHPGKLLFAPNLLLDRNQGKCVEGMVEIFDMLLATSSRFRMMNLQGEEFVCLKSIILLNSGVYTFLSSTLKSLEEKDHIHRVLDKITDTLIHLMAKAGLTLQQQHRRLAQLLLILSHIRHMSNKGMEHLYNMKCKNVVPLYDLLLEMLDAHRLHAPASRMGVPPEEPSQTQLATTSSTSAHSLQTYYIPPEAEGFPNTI

ID/g (Rattus norvegicus [1]) | ID/g (Rattus norvegicus [2]) | ID/g (Rattus norvegicus [3]) | ID/g (Rattus norvegicus [4]) | ID/g (Rattus norvegicus [5]) | ID/g (Rattus norvegicus [6]) | ID/g (Rattus norvegicus [8]) | RBA [9] | RBA [11] | ID/g (Rattus norvegicus [12]) | uterus to blood ratio (Rattus norvegicus [13]) | ID/g (Rattus norvegicus [14]) | ID/g (Rattus norvegicus [15]) | ID/g (Rattus norvegicus [16]) | ID/g (Rattus norvegicus [17]) | ID/g (Rattus norvegicus [18]) | ID/g (Rattus norvegicus [20]) | RBA [21] | ID/g (Rattus norvegicus [22]) | ID/g (Rattus norvegicus [23]) | SMILES | other results
0.48% | 3.41% | 0.47% | 117% | 488% | 0.51% | 0.75% | 47.4 | 66.9 | 1.64% | 22.6% | 1.89% | 1.78% | 1.87% | 0.85% | 1.02% | 3.49% | 203 | 50.6% | 0.43% | C[C@]12CC[C@@H]3c4ccc(O)c(F)c4CC[C@H]3[C@@H]1CC[C@@]2(O)/C=C\I | Uterus-to-blood radioactivity ratio (dimensionless) (Rattus norvegicus [7]): 27.32%; Uterus to nontarget tissue (spleen, muscle, lungs) uptake ratio (Rattus norvegicus [10]): 12.16%; uterus to nontarget tissue ratio (Rattus norvegicus [19]): 31.56%; ID/g (Rattus norvegicus [24]): 0.74%; uterus to blood %ID/g ratio (unitless) (Rattus norvegicus [25]): 17.08%; ID/g (Rattus norvegicus [26]): 1.95%; ID/g (Rattus norvegicus [27]): 0.55%; ID/g (Rattus norvegicus [28]): 1.71%; ID/g (Rattus norvegicus [29]): 1.96%
0.29% | 2.88% | 0.3% | 149.9% | 365% | 2.16% | 0.19% | 40.1 | 53.7 | 1.16% | 12.09% | 0.81% | 0.81% | 0.88% | 0.65% | 0.55% | 2.25% | 99 | 36.11% | 0.17% | C[C@]12CC[C@@H]3c4cc(F)c(O)cc4CC[C@H]3[C@@H]1CC[C@@]2(O)/C=C\I | Uterus-to-blood radioactivity ratio (dimensionless) (Rattus norvegicus [7]): 15.69%; Uterus to nontarget tissue (spleen, muscle, lungs) uptake ratio (Rattus norvegicus [10]): 17.64%; uterus to nontarget tissue ratio (Rattus norvegicus [19]): 20.54%; ID/g (Rattus norvegicus [24]): 0.14%; uterus to blood %ID/g ratio (unitless) (Rattus norvegicus [25]): 12.98%; ID/g (Rattus norvegicus [26]): 1.76%; ID/g (Rattus norvegicus [27]): 0.58%; ID/g (Rattus norvegicus [28]): 1.13%; ID/g (Rattus norvegicus [29]): 2.21%
0.32% | 2.93% | 0.29% | 43.46% | 163% | 0.54% | 0.41% | 30.4 | 6.2 | 2.12% | 1.15% | 1% | 1.58% | 0.87% | 0.66% | 0.57% | 3.95% | 5.3 | 22% | 0.05% | C[C@]12CC[C@@H]3c4cc(F)c(O)cc4CC[C@H]3[C@@H]1CC[C@@]2(O)/C=C/I | ID/g (Rattus norvegicus [24]): 0.06%; uterus to blood %ID/g ratio (unitless) (Rattus norvegicus [25]): 1.4%; ID/g (Rattus norvegicus [27]): 0.49%; ID/g (Rattus norvegicus [28]): 2.39%; ID/g (Rattus norvegicus [29]): 3.17%
0.36% | 1.14% | 0.26% | 208% | 385% | 0.58% | 0.3% | 58.7 | 55.9 | 1.21% | 9.01% | 0.89% | 0.59% | 0.93% | 0.87% | 0.59% | 2.91% | 29.1 | 65.69% | 0.1% | C[C@]12CC[C@@H]3c4ccc(O)c(F)c4CC[C@H]3[C@@H]1CC[C@@]2(O)/C=C/I | Uterus-to-blood radioactivity ratio (dimensionless) (Rattus norvegicus [7]): 2.76%; Uterus to nontarget tissue (spleen, muscle, lungs) uptake ratio (Rattus norvegicus [10]): 11.38%; uterus to nontarget tissue ratio (Rattus norvegicus [19]): 5.4%; ID/g (Rattus norvegicus [24]): 0.08%; uterus to blood %ID/g ratio (unitless) (Rattus norvegicus [25]): 4.56%; ID/g (Rattus norvegicus [26]): 2.2%; ID/g (Rattus norvegicus [27]): 0.81%; ID/g (Rattus norvegicus [28]): 1.67%; ID/g (Rattus norvegicus [29]): 1.59%
